# Screens: PubChem, The Scripps Research Institute Molecular Screening Center
# Shown are actives, neighbours in structure and some others; about 1.3% of the full set was active somewhere.
# PP5 inh: inhibitors of human protein phosphatase 5 (PP5); P53041; purified PP5c, OMFP substrate fluorescence; inhibition, % at 6.7 µM; 0.18% of 320,000 active; AID 1987;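 active = inhibition above the campaign's mean inhibition across all tested compounds plus 3 SD, cut at about 9.5% in these data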;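 note: 0% = DMSO only and 100% = 100 µM cantharidin control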
# NR2E3 ag-1: agonists of human nuclear receptor NR2E3; AID 2300; GST-NR2E3/biotin-RetCOR TR-FRET, 1536-well; inhibition of corepressor binding, % at 4.78 µM; 0.12% of 320,000 active;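 active = percent inhibition above the cutoff of mean plus 3 SD of all tested compounds, set per screening campaign, cut at about 20% in these data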;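 note: 0% = DMSO wells and 100% = biotin wells as full block of FRET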
# Target sequence (Q9Y5X4 whole entry, looked up): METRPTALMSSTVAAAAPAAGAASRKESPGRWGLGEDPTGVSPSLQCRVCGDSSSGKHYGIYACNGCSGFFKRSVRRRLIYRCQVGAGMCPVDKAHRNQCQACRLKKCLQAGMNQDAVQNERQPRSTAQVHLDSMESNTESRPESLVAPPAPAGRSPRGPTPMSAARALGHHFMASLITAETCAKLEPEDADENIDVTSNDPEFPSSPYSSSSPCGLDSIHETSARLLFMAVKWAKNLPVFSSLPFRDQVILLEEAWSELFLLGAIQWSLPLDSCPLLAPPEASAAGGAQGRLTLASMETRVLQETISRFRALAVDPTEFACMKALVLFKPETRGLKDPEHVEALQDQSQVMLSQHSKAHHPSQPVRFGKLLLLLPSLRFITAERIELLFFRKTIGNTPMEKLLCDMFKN
#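 System: GST-tagged NR2E3 plus biotinylated RetCOR corepressor; Buffer or medium: pH 7.5 Tris-based buffer; Probe or stimulus: RetCOR corepressor, biotinylated, 7 nM; Doses: compound at 4.8 µM, single dose; Schedule: 5 h incubation at 4 °C; Technique: time-resolved FRET; Evaluation: percent inhibition of TR-FRET ratio; Replication: one well per compound, singlicate testing.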
# NR2E3 ag-2: activates human NR2E3 receptor | Q9Y5X4 | CHO-S Gal4-NCOR/VP16-NR2E3 two-hybrid, luciferase | inhibition of corepressor binding, % at 3.98 µM | 0.35% of 360,000 active | AID 602229;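 active = inhibition above the mean of all tested compounds plus 3 SD, cut at about 70% in these data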;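 note: 0% = DMSO with NR2E3 transfected cells and 100% = cells lacking NR2E3 construct; higher means lower luciferase signal from less NR2E3 corepressor binding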
# PP1 inh: blocks human PP1-alpha phosphatase, a PP5 counter-screen; P62136; purified PP1alpha, OMFP fluorescence; inhibition, % at 6.7 µM; 0.9% of 320,000 active; AID 2235;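 active = inhibition above the mean inhibition of all tested compounds plus 3 SD, computed separately for each screening campaign, cut at about 15% in these data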
# NR2E3 ag confirm: NR2E3 agonism confirmed in two-hybrid assay; inhibition, % at 3.98 µM; CHO-S mammalian two-hybrid NR2E3-NCOR, luciferase luminescence; AID 624378; 51% of 2,300 active; shares compounds with NR2E3 ag-2;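 active = average inhibition above a cutoff equal to the mean inhibition of all tested compounds plus one SD, cut at about 70% in these data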;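 note: 0% = DMSO in NR2E3 cells and 100% = DMSO in cells lacking NR2E3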
# VP16 counter: counter-screen for NR2E3 agonists: GAL4-VP16 reporter inhibitors | inhibition, % at 3.98 µM | 29% of 2,300 active | AID 624379 | CHO-S GAL4-VP16 luciferase reporter, luminescence | shares compounds with NR2E3 ag-2;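 active = mean inhibition above a cutoff equal to the average over all tested compounds plus one standard deviation, cut at about 70% in these data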;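 note: luciferase from a UAS reporter driven by GAL4-VP16 transactivation; 0% = DMSO with VP16-transfected cells and 100% = DMSO with cells lacking VP16; higher means less reporter light so more repression of VP16 activity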
# * marks the source's active call; other numbers are inactive results; . = no result given.
SMILES,PP5 inh,NR2E3 ag-1,NR2E3 ag-2,PP1 inh,NR2E3 ag confirm,VP16 counter
CN(C(=O)C(C)(C)C)c1ccc(OCC(=O)N2CCc3ccccc3C2)cc1,-1,-4,76*,0,62,63
Cc1nc(NCCc2ccccc2)c2oc3ccccc3c2n1,2,1,72*,1,91*,76*
O=C(/C=C/c1ccco1)Nc1nc(-c2ccccc2)cs1,-2,6,-34,2,.,.
C=C1C(=O)OC2CC1C(OC(C)=O)CC(C)=CCCC(C)=CCCC2(C)O (centres undefined),.,.,12,.,.,.
Cc1nc2c(C(=O)NCCC(C)C)c[nH]n2c(=O)c1Cc1ccccc1F,4,-1,100*,15*,86*,58
Nc1[nH]n2c(=O)cc(-c3ccccc3)nc2c1N=Nc1ccccc1,2,2,6,9,.,.
COc1ccc(OCC2CCNCC2)cc1,1,0,-17,-1,.,.
COc1ccc(-n2c(CNc3ccc(C)cc3)nnc2SCC(=O)Nc2nc(-c3ccccc3)cs2)cc1,0,0,-9,6,.,.
CCCOc1ccc(OCC(=O)c2[nH]c(C)c(C(C)=O)c2C)cc1,4,3,79*,-4,94*,78*
Brc1cccc(-c2nnc(SCc3nc4ccccc4[nH]3)o2)c1,1,0,-9,3,.,.
CC(=O)c1ccc(OCC(=O)NC(=O)NC2CCCCC2)cc1,-2,1,61,-3,22,55
Cc1cc(Nc2cccc(Cl)c2)nc(NCc2ccccc2)n1,7,2,93*,16*,96*,76*
Nc1nc2cc(Cl)ccc2cc1C(=O)NCCCc1ccccc1,.,.,82*,.,87*,78*
Cc1cc(C)nc(NCc2ccc(Cl)cc2)n1,0,0,1,-2,.,.
O=C(NC1CCCc2ccccc21)c1cccc(F)c1 (centres undefined),.,.,16,.,.,.
CC(=O)Nc1ccc(C=NNc2ccc([N+](=O)[O-])cc2S(=O)(=O)Nc2ccccc2C(=O)O)cc1,.,.,3,.,.,.
Cc1ccc(NC(=O)CSc2nnc3c(n2)[nH]c2ccccc23)cc1,0,2,-1,-4,.,.
CC1CCCCN1S(=O)(=O)c1ccc(C(=O)Nc2nnc(-c3ccco3)o2)cc1 (centres undefined),3,3,2,14,.,.
COc1cc(OC)nc(Oc2cc(C=O)ccc2OC)n1,-1,-1,-10,-2,.,.
CCC1CCCCN1C(=O)c1cc(COc2ccc(-n3cncn3)cc2)on1 (centres undefined),3,1,60,0,47,60
COc1cccc(N=Nc2c(=O)[nH]n3c(=O)cc(C)[nH]c23)c1,3,-9,-4,5,.,.
COc1ccc(-c2nsc3c(N4CCCCC4C)ncnc23)cc1 (centres undefined),-1,6,94*,-4,84*,72*
O=C(/C=C/c1ccc(OC(F)F)cc1)Nc1cccc(S(=O)(=O)N2CCOCC2)c1,2,2,-36,0,.,.
Nc1nonc1C(=O)NCCNCc1cc(Br)ccc1OCc1ccccc1F,2,3,51,3,60,50
Cc1ccc(/C=C2/SC(=S)N(CCCC(=O)Nc3ccc(O)cc3)C2=O)cc1,.,.,88*,.,41,90*
SMILES,PP5 inh,NR2E3 ag-1,NR2E3 ag-2,PP1 inh,NR2E3 ag confirm,VP16 counter
Cc1ncc(CO)c(/C=N/NC(=O)c2cc3c(s2)CCCC3)c1O,-2,-1,-31,0,.,.
Clc1ccc2c(NCc3ccco3)ncnc2c1,0,1,54,-3,45,43
CCCCN(C(=O)C1CC(=O)N(c2ccc(CC)cc2)C1)c1c(N)n(CCC)c(=O)[nH]c1=O (centres undefined),.,.,-18,.,.,.
Nc1cc(S(=O)(=O)Nc2ccccc2Cl)ccc1N1CCCC1,2,3,18,1,.,.
COc1ccc(NC(=O)Cn2cnc3c(oc4nc5c(cc43)COC(C)(C)C5)c2=O)cc1,-1,0,-8,-4,.,.
O=C(Nc1nnc([C@H]2C[C@H](O)[C@@H](CO)O2)s1)Nc1ccccc1Oc1ccccc1,.,.,1,.,.,.
CC(C)Oc1ccc(S(=O)(=O)N2CCOCC2)cc1NC(=O)C1=NN(c2ccccc2)C(=O)CC1,.,.,0,.,.,.
Cc1cccc(N2CCN(C(=O)CSCc3c(C)noc3C)CC2)c1C,1,0,68,8,87*,68
COc1ccccc1NC(=O)c1ccccc1NS(=O)(=O)c1cccs1,0,3,11,-5,.,.
COc1ccccc1C1C(C(=O)c2ccc(C)o2)=C(O)C(=O)N1c1cc(C)on1 (centres undefined),-1,16,-10,2,.,.
COc1ccc(N2C3=C(CC4=C2CC(C)(C)CC4=O)C(=O)CC(C)(C)C3)cc1,4,0,-2,-4,.,.
CSc1ccc(S(=O)(=O)Nc2ccc3c(c2)OCCO3)cc1,-1,2,38,-1,.,.
CCc1cccc2sc(N3CCN(C(=O)c4ccc([N+](=O)[O-])o4)CC3)nc12,5,-2,90*,4,76*,13
Cn1c(-c2ccccc2)c(C(=O)CCl)c2ccccc21,.,.,48,.,-17,10
Cc1nc(-c2ccc(S(=O)(=O)NCc3cccnc3)s2)cs1,-1,0,11,-2,.,.
Cc1ccc2c(c1)[nH]c1c(N3CCN(Cc4ccccc4)CC3)ncnc12,3,-1,59,4,86*,74*
CCOC(=O)c1c(NC(=O)CSc2nnc(-c3ccccc3)o2)sc(C(C)=O)c1C,-1,1,-5,1,.,.
CC(=O)N1c2ccc(S(=O)(=O)NCC3CCC(C(=O)Nc4cc(C)ccn4)CC3)cc2CC1C (centres undefined),0,1,48,-5,52,40
O=C(Nc1nnc(-c2ccco2)o1)c1ccc(S(=O)(=O)N2CCCCC2)cc1,.,.,30,.,.,.
Cc1cc2c(cc1S(=O)(=O)N1CCN(c3cccc(C)c3C)CC1)OCCN2C,0,1,-13,0,.,.
Cc1cc2nc(C)n(CCCNC(=O)Nc3cccc4ccccc34)c2cc1C,3,0,62,1,76*,67
COc1ccc(C2NCCc3c2[nH]c2ccccc32)cc1CN1CCc2cc(OC)c(OC)cc2C1C (centres undefined),.,.,5,.,.,.
COc1cccc(CN2CCC2(C)C(=O)Nc2ccc3c(c2)OCO3)c1F (centres undefined),.,.,0,.,.,.
Cc1ccc(CN2CC(C(=O)Nc3ncc(C)s3)CC2=O)cc1 (centres undefined),.,.,83*,.,83*,17
COc1ccc(C)cc1NC(=O)CSc1nc2scc(C)c2c(=O)[nH]1,-1,0,84*,6,44,23
CC(=O)N[C@H]1[C@H](OC2CCCCC2)O[C@H](COC(C)=O)[C@@H](OC(C)=O)[C@@H]1OC(C)=O,1,5,-5,-1,.,.
